Measurements as given in ChEMBL document CHEMBL3124843, “Synthesis, cytostatic, antimicrobial, and anti-HCV activity of 6-substituted 7-(het)aryl-7-deazapurine ribonucleosides” (J Med Chem, 2014).
Calls of active or inactive are those of the source. No rule for the calls is given here.

Columns and labels:
[1] = Cytotoxicity against human HuH7 cells infected with Hepatitis C virus subtype 2a; type: cell-based, Huh-7
Hepatitis C virus [2] = test: Antiviral activity against Hepatitis C virus subtype 2a infected in human HuH7 cells; type: functional, organism-based, Hepacivirus hominis; conditions: genotype 2a, Huh-7
[3] = Cytotoxicity against human HuH7 cells infected with Hepatitis C virus subtype 1b; type: cell-based, Huh-7
Hepatitis C virus [4] = test: Antiviral activity against Hepatitis C virus subtype 1b infected in human HuH7 cells; type: functional, organism-based, Hepacivirus hominis; conditions: genotype 1b, Huh-7
Candida tropicalis = test: Antifungal activity against Candida tropicalis after 48 hrs; type: functional, organism-based
Pichia kudriavzevii = test: Antifungal activity against Candida crusei after 48 hrs; type: functional, organism-based
Candida parapsilosis = test: Antifungal activity against Candida parapsilosis after 48 hrs; type: functional, organism-based
Candida albicans = test: Antifungal activity against Candida albicans after 48 hrs; type: functional, organism-based
Pseudomonas aeruginosa [5] = test: Antibacterial activity against multi-resistant Pseudomonas aeruginosa A/16575 after 24 hrs; type: functional, organism-based
Escherichia coli [6] = test: Antibacterial activity against multi-resistant Escherichia coli C/16702 after 24 hrs; type: functional, organism-based
[7] = tested on: Staphylococcus haemolyticus; test: Antibacterial activity against methicillin-resistant Staphylococcus haemolyticus A/16568 after 24 hrs; type: functional, organism-based
Staphylococcus aureus [8] = test: Antibacterial activity against methicillin-resistant Staphylococcus aureus MRSA 4591 after 24 hrs; type: functional, organism-based
Pseudomonas aeruginosa [9] = test: Antibacterial activity against Pseudomonas aeruginosa CCM 3955 after 24 hrs; type: functional, organism-based
Escherichia coli [10] = test: Antibacterial activity against Escherichia coli CCM 3954 after 24 hrs; type: functional, organism-based
Staphylococcus aureus [11] = test: Antibacterial activity against Staphylococcus aureus CCM 3953 after 24 hrs; type: functional, organism-based
Enterococcus faecalis = test: Antibacterial activity against Enterococcus faecalis CCM 4224 after 24 hrs; type: functional, organism-based
[12] = Antiproliferative activity against human HeLaS3 cells after 72 hrs by XTT assay; type: functional, cell-based; conditions: HeLa S3, 72 h
How it was run: (§1)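 Antiproliferative test on HL-60 promyelocytic leukemia and HeLa S3 cervical carcinoma cells growing in liquid suspension.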

HL-60 = test: Antiproliferative activity against human HL60 cells after 72 hrs by XTT assay; type: functional, cell-based; conditions: HL-60, 72 h; how it was run: as §1
HepG2 = test: Antiproliferative activity against human HepG2 cells after 72 hrs by XTT assay; type: functional, cell-based; conditions: HepG2, 72 h
MRC5 = test: Cytostatic activity against human MRC5 cells after 72 hrs by MTT assay; type: ADME, cell-based; conditions: MRC5, 72 h
How it was run: (§2)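 IC50 is the concentration that cuts cell growth by 50%, read by quantitative metabolic MTT staining after a 3-day treatment. The resistant sublines were made by raising the concentration of the cytotoxic drug step by step. CEM-DNR-bulk (daunorubicin-selected) stably overexpresses mrp-1. K562-TAX (paclitaxel-selected) expresses only mdr-1. HCT116p53−/− carries null p53 alleles. BJ and MRC-5 are nonmalignant fibroblasts.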

BJ = test: Cytostatic activity against human BJ cells after 72 hrs by MTT assay; type: ADME, cell-based; how it was run: as §2
HCT-116 [13] = test: Cytostatic activity against p53-deficient human HCT116 cells after 72 hrs by MTT assay; type: functional, cell-based; conditions: HCT-116, 72 h; how it was run: as §2
HCT-116 [14] = test: Cytostatic activity against human HCT116 cells after 72 hrs by MTT assay; type: functional, cell-based; conditions: HCT-116, 72 h; how it was run: as §2
A549 = test: Cytostatic activity against human A549 cells after 72 hrs by MTT assay; type: functional, cell-based; conditions: A549, 72 h; how it was run: as §2
K562 [15] = test: Cytostatic activity against paclitaxel-resistant human K562 cells after 72 hrs by MTT assay; type: functional, cell-based; conditions: K562, 72 h; how it was run: as §2
K562 [16] = test: Cytostatic activity against human K562 cells after 72 hrs by MTT assay; type: functional, cell-based; conditions: K562, 72 h; how it was run: as §2
[17] = Cytostatic activity against human CEM-DNR-bulk cells after 72 hrs by MTT assay; type: functional, cell-based; how it was run: as §2
CCRF-CEM = test: Cytostatic activity against human CCRF-CEM cells after 72 hrs by MTT assay; type: functional, cell-based; how it was run: as §2

CN(C)c1ncnc2c1ccn2[C@@H]1O[C@H](CO)[C@@H](O)[C@H]1O
CC50 [1]: > 44 µM | EC50 (Hepatitis C virus [2]): 0.97 µM | CC50 [3]: > 44 µM | EC50 (Hepatitis C virus [4]): 270 nM | Activity (Candida tropicalis): inactive | Activity (Pichia kudriavzevii): inactive | Activity (Candida parapsilosis): inactive | Activity (Candida albicans): inactive | Activity (Pseudomonas aeruginosa [5]): inactive | Activity (Escherichia coli [6]): inactive | Activity [7]: inactive | Activity (Staphylococcus aureus [8]): inactive | Activity (Pseudomonas aeruginosa [9]): inactive | Activity (Escherichia coli [10]): inactive | Activity (Staphylococcus aureus [11]): inactive | Activity (Enterococcus faecalis): inactive | IC50 [12]: 10.6 µM | IC50 (HL-60): 0.87 µM | IC50 (HepG2): 1.81 µM | IC50 (MRC5): 58.2 µM | IC50 (BJ): 5.3 µM | IC50 (HCT-116 [13]): 5.09 µM | IC50 (HCT-116 [14]): 18.4 µM | IC50 (A549): > 20 µM | IC50 (K562 [15]): 0.89 µM | IC50 (K562 [16]): 5.28 µM | IC50 [17]: 2.6 µM | IC50 (CCRF-CEM): 0.63 µM

Nc1nc(N)c2c(-c3ccsc3)cn([C@@H]3O[C@H](CO)[C@@H](O)[C@H]3O)c2n1
CC50 [1]: > 44 µM | EC50 (Hepatitis C virus [2]): > 44 µM | CC50 [3]: > 44 µM | EC50 (Hepatitis C virus [4]): > 44000 nM | Activity (Candida tropicalis): inactive | Activity (Pichia kudriavzevii): inactive | Activity (Candida parapsilosis): inactive | Activity (Candida albicans): inactive | Activity (Pseudomonas aeruginosa [5]): inactive | Activity (Escherichia coli [6]): inactive | Activity [7]: inactive | Activity (Staphylococcus aureus [8]): inactive | Activity (Pseudomonas aeruginosa [9]): inactive | Activity (Escherichia coli [10]): inactive | Activity (Staphylococcus aureus [11]): inactive | Activity (Enterococcus faecalis): inactive | IC50 [12]: > 20 µM | IC50 (HL-60): > 20 µM | IC50 (HepG2): > 20 µM | IC50 (MRC5): > 100 µM | IC50 (BJ): > 100 µM | IC50 (HCT-116 [13]): > 20 µM | IC50 (HCT-116 [14]): > 20 µM | IC50 (A549): > 100 µM | IC50 (K562 [15]): > 20 µM | IC50 (K562 [16]): > 20 µM | IC50 [17]: > 20 µM | IC50 (CCRF-CEM): > 20 µM

COc1ncnc2c1c(-c1cc3ccccc3o1)cn2[C@@H]1O[C@H](CO)[C@@H](O)[C@H]1O
CC50 [1]: > 44 µM | EC50 (Hepatitis C virus [2]): 10.2 µM | CC50 [3]: > 44 µM | EC50 (Hepatitis C virus [4]): 2640 nM | Activity (Candida tropicalis): inactive | Activity (Pichia kudriavzevii): inactive | Activity (Candida parapsilosis): inactive | Activity (Candida albicans): inactive | Activity (Pseudomonas aeruginosa [5]): inactive | Activity (Escherichia coli [6]): inactive | Activity [7]: inactive | Activity (Staphylococcus aureus [8]): inactive | Activity (Pseudomonas aeruginosa [9]): inactive | Activity (Escherichia coli [10]): inactive | Activity (Staphylococcus aureus [11]): inactive | Activity (Enterococcus faecalis): inactive | IC50 [12]: 9.24 µM | IC50 (HL-60): 4.47 µM | IC50 (HepG2): > 20 µM | IC50 (MRC5): 65.6 µM | IC50 (BJ): 22.4 µM | IC50 (HCT-116 [13]): 14.5 µM | IC50 (HCT-116 [14]): 13.8 µM | IC50 (A549): 17.7 µM | IC50 (K562 [15]): 13.1 µM | IC50 (K562 [16]): 20.9 µM | IC50 [17]: 10.8 µM | IC50 (CCRF-CEM): 5.37 µM

CNc1ncnc2c1ccn2[C@@H]1O[C@H](CO)[C@@H](O)[C@H]1O
CC50 [1]: > 44 µM | EC50 (Hepatitis C virus [2]): > 44 µM | CC50 [3]: > 44 µM | EC50 (Hepatitis C virus [4]): 820 nM | Activity (Candida tropicalis): inactive | Activity (Pichia kudriavzevii): inactive | Activity (Candida parapsilosis): inactive | Activity (Candida albicans): inactive | Activity (Pseudomonas aeruginosa [5]): inactive | Activity (Escherichia coli [6]): inactive | Activity [7]: inactive | Activity (Staphylococcus aureus [8]): inactive | Activity (Pseudomonas aeruginosa [9]): inactive | Activity (Escherichia coli [10]): inactive | Activity (Staphylococcus aureus [11]): inactive | Activity (Enterococcus faecalis): inactive | IC50 [12]: > 20 µM | IC50 (HL-60): 12.8 µM | IC50 (HepG2): > 20 µM | IC50 (MRC5): 97.8 µM | IC50 (BJ): 91.4 µM | IC50 (HCT-116 [13]): > 20 µM | IC50 (HCT-116 [14]): > 20 µM | IC50 (A549): > 20 µM | IC50 (K562 [15]): 0.92 µM | IC50 (K562 [16]): > 20 µM | IC50 [17]: 4.89 µM | IC50 (CCRF-CEM): > 20 µM

Cc1nc(N)c2c(-c3ccoc3)cn([C@@H]3O[C@H](CO)[C@@H](O)[C@H]3O)c2n1
CC50 [1]: > 44 µM | EC50 (Hepatitis C virus [2]): > 44 µM | CC50 [3]: > 44 µM | EC50 (Hepatitis C virus [4]): > 44000 nM | Activity (Candida tropicalis): inactive | Activity (Pichia kudriavzevii): inactive | Activity (Candida parapsilosis): inactive | Activity (Candida albicans): inactive | Activity (Pseudomonas aeruginosa [5]): inactive | Activity (Escherichia coli [6]): inactive | Activity [7]: inactive | Activity (Staphylococcus aureus [8]): inactive | Activity (Pseudomonas aeruginosa [9]): inactive | Activity (Escherichia coli [10]): inactive | Activity (Staphylococcus aureus [11]): inactive | Activity (Enterococcus faecalis): inactive | IC50 [12]: > 20 µM | IC50 (HL-60): > 20 µM | IC50 (HepG2): > 20 µM | IC50 (MRC5): > 100 µM | IC50 (BJ): > 100 µM | IC50 (HCT-116 [13]): > 20 µM | IC50 (HCT-116 [14]): > 20 µM | IC50 (A549): > 20 µM | IC50 (K562 [15]): > 20 µM | IC50 (K562 [16]): > 20 µM | IC50 [17]: > 20 µM | IC50 (CCRF-CEM): > 100 µM

Cc1ncnc2c1c(-c1ccsc1)cn2[C@@H]1O[C@H](CO)[C@@H](O)[C@H]1O
CC50 [1]: > 44 µM | EC50 (Hepatitis C virus [2]): > 44 µM | CC50 [3]: > 44 µM | EC50 (Hepatitis C virus [4]): 4470 nM | Activity (Candida tropicalis): inactive | Activity (Pichia kudriavzevii): inactive | Activity (Candida parapsilosis): inactive | Activity (Candida albicans): inactive | Activity (Pseudomonas aeruginosa [5]): inactive | Activity (Escherichia coli [6]): inactive | Activity [7]: inactive | Activity (Staphylococcus aureus [8]): inactive | Activity (Pseudomonas aeruginosa [9]): inactive | Activity (Escherichia coli [10]): inactive | Activity (Staphylococcus aureus [11]): inactive | Activity (Enterococcus faecalis): inactive | IC50 [12]: 14.3 µM | IC50 (HL-60): 0.35 µM | IC50 (HepG2): 4.72 µM | IC50 (MRC5): > 100 µM | IC50 (BJ): 96.9 µM | IC50 (HCT-116 [13]): 1.43 µM | IC50 (HCT-116 [14]): 0.46 µM | IC50 (A549): > 20 µM | IC50 (K562 [15]): 5.55 µM | IC50 (K562 [16]): 0.32 µM | IC50 [17]: 8.56 µM | IC50 (CCRF-CEM): 11.2 µM
